Screening data from PubChem BioAssay.
Only some compounds are listed: those with a hit (about 1.4% of all), similar ones and a draw of the others.
PvdQ inh: P. aeruginosa PvdQ acylase inhibitors, primary screen, biochemical, fluorescence, plate reader and imaging, single point; inhibition, % at 10 µM; 340,000 compounds, 0.063% hits; purified PvdQ acylase; in the data active = inhibition above about 30%, passing the limit was not always enough; inconclusive = no clear call, values can overlap the other calls;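 also: 0% = vehicle neutral wells and 100% = reference inhibitor wells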
CAL PDZ FP-1: CAL PDZ peptide-binding inhibitors, primary screen, biochemical, fluorescence polarization, Cer-tagged CAL PDZ, HTS | purified CAL PDZ, TMR-peptide fluorescence polarization, 1 h | inhibition, % at 20 µM | 330,000 compounds, 0.02% hits;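 active = highest replicate inhibition of at least 40%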;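 also: plate controls were DMSO neutral control wells for no effect and unlabeled competitor peptide control wells for full effect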
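Read-out basis: mP drop reported as inhibition | Assay system: Tagged CAL PDZ protein CerCALP, purified | Benchmarks: Unlabelled peptide for full inhibition, DMSO wells as neutral | Schedule: 1 h incubation at room temperature before polarization reading | Buffer or medium: Sodium phosphate/NaCl buffer pH 7.4 with TCEP, IgG, Thesit | Doses: Single point, 20 µM | Measured by: Fluorescence polarization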
Vif inh: HIV Vif self-association inhibitors, primary screen, imaging, HEK293T, single point; 340,000 compounds, 0.35% hits; inhibition, % at 7.49 µM; HEK293T cells, Vif self-association by quenched fluorescence, 24 h; in the data active = inhibition above about 50%, passing the limit was not always enough; inconclusive = no clear call, values can overlap the other calls; inactive = below about 31%
CDK5 inh: inhibitors of human CDK5/p35 kinase, primary screen, biochemical, single concentration. Cyclin-dependent kinase 5 (Homo sapiens) + Cyclin-dependent kinase 5 activator 1 (Homo …. Recombinant CDK5/p35, ADP-Glo luminescence, 60 min. inhibition, % at 10 µM. 330,000 compounds, 0.01% hits. AID 488839, 2010;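 active = highest replicate inhibition of at least 50% and at least 75% of replicates reaching 50%; inconclusive = only one of the two criteria met; inactive = both criteria failed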;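 also: plate controls were DMSO neutral control for no effect and GW8510 at 10 µM for full effect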
Target sequence (Q00535 whole entry, looked up): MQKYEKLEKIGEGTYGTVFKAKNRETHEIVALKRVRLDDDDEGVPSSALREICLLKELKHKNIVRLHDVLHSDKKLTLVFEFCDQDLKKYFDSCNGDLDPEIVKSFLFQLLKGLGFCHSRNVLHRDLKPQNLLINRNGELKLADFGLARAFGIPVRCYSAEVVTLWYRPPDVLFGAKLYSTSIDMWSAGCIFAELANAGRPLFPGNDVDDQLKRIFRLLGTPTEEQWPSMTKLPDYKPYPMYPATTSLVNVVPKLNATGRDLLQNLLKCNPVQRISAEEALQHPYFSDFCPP
Target sequence (Q15078 whole entry, looked up): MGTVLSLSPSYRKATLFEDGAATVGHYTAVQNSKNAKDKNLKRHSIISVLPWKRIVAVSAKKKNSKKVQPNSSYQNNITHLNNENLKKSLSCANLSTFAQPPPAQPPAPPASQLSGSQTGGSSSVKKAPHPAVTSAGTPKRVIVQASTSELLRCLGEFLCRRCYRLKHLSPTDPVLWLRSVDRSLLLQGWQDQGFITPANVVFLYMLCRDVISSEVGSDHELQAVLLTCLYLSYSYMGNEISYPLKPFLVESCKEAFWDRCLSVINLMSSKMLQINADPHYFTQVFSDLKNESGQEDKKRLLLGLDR
Glyco luc inh: increase of ERlucT glycosylation luciferase signal, primary screen, N-linked glycosylation inhibitor project, D54 ERlucT cells, luminescence, set 2; D54 ERlucT glycosylation luciferase reporter, 24 h; percent of 100 nM tunicamycin response; reporter increase, % at 12.5 µM; 360,000 compounds, 0.23% hits; AID 588692, 2011;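 active = mean luciferase reporter signal, scaled so untreated is 0 and the glycosylation-blocking control 100, at or above a set limit in every replicate; inconclusive = mean reaches the limit but not every replicate does; inactive = mean below the limit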;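 also: luciferase carries N-glycosylation sites so blocking glycosylation raises the light; 0% = median of neutral control wells and 100% = median of 100 nM tunicamycin wells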
CAL PDZ FP-2: untagged CAL PDZ binding inhibitors, primary screen, biochemical, fluorescence polarization, HTS. 300,000 compounds, 0.92% hits. inhibition, % at 24.9 µM. Golgi-associated PDZ and coiled-coil motif-containing protein (Homo sapiens), Q9HD26. purified CAL PDZ, TMR-peptide fluorescence polarization, 1 h;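 active = mean inhibition of at least 30% with at least half of replicates also reaching 30%; inconclusive = no clear call, values can overlap the other calls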;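 also: 0% = DMSO neutral control and 100% = excess unlabeled competitor peptide PRC23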
* hit, by the source's call; ? = inconclusive; . = not tested or not shown; ! = repeats disagree.

SMILES	PvdQ inh	CAL PDZ FP-1	Vif inh	CDK5 inh	Glyco luc inh	CAL PDZ FP-2
O=C(CCCOc1ccc(Cl)cc1Cl)N/N=C/c1cccc([N+](=O)[O-])c1	-11	-1	-8	-1	0	-1
Cc1ccc(S(=O)(=O)N(CCCc2c(C)nc[nH]c2=O)c2ccccc2)cc1	-2	0	-4	0	-1	7
COC(=O)c1ccccc1-c1ccc(C(c2c(C)[nH][nH]c2=O)c2c(C)[nH][nH]c2=O)o1	-15	0	0	2	29*	-4
O=C(CC1Sc2ccccc2NC1=O)NNc1cc(Cl)ccc1Cl (stereo unspecified)	-10	0	-5	0	14	.
CC1(C(=O)NS(=O)(=O)c2cccc(F)c2)CCN1C(=O)c1ccco1 (stereo unspecified)	.	.	-5	.	1	.
COc1cc(NC(=O)c2cccs2)c(OC)cc1NC(=O)Nc1ccc(F)cc1	2	1	-2	0	-1	0
COC(=O)C1(C(F)(F)F)N=C(N(C)C)OC(N(C)C)=N1	-13	-2	3	1	1	42*
CCOC(=O)c1cc2sccc2n1CC(=O)N1c2ccccc2CC1C (stereo unspecified)	-6	-1	2	0	377*	-5
CC(=O)Oc1cccc(N2C(=O)c3cccc4c([N+](=O)[O-])ccc(c34)C2=O)c1	-18	-3	118*	2	12	.
CC(C)Cc1nnc(NC(=O)c2cc3c(s2)CCC3)s1	-25	-1	-2	0	0	45*
COc1ccccc1-c1csc(C(O)c2cccc(Cl)c2)n1 (stereo unspecified)	.	.	0	.	0	.
N/N=C(/Cc1nc2ccccc2[nH]1)c1ccc([N+](=O)[O-])cc1	-6	0	2	1	-2	73*
Cc1cc(NC(=O)CSc2ccc(-c3cccc([N+](=O)[O-])c3)nn2)no1	-19	0	2	3	-1	56*
O=C(NC(=S)Nc1ccccc1)c1cncc(C#Cc2ccccc2)c1	-12	0	-10	-1	-1	45*
NC(=O)c1cc(S(=O)(=O)N2CCc3ccccc3C2)cs1	-9	-1	7	-1	1	4
COCCOCC(O)CN1CCN(c2ccccc2)CC1 (stereo unspecified)	-18	0	26	0	1	32*
CC(=O)c1cccc(NC(=S)NC(=O)C(C)C)c1	2	-1	87*	0	1	-1
O=C1NC(=O)/C(=C\c2ccc(O)cc2O)S1	-9	0	6	4	-1	52*
COc1cc(NC2c3ccccc3C(=O)N2Cc2ccccc2)cc(OC)c1OC (stereo unspecified)	-11	-2	-2	2	4	-14
COc1ccc(C)cc1NC(=O)Nc1ccncc1	-13	-2	-1	-2	5	.
COc1ccc(NC(=O)C#Cc2ccccc2)cc1	-13	1	1	1	-5	63*
CC(C)Oc1ccc2nnnn2n1	-19	.	21	0	1	130*
O=C(NCC1CCCO1)c1ccc2c(=O)n(Cc3ccco3)c(SCC(=O)N3CCCC3)nc2c1 (stereo unspecified)	-18	.	-2	-2	-1	79*
Cn1ccc(NC(=O)c2ccc(Cl)cc2)n1	-1	0	-1	0	-2	-1
Clc1ccc(-c2ccccc2)cn1	-16	0	-9	1	4	-2
SMILES	PvdQ inh	CAL PDZ FP-1	Vif inh	CDK5 inh	Glyco luc inh	CAL PDZ FP-2
CC(=O)c1cccc(NC(=O)c2cccc3ccccc23)c1	-3	-1	27	-1	3	52*
Cc1cc(S(=O)(=O)N2CCOCC2)ccc1OCC(=O)NCCN1CCOCC1	-17	-3	71*	0	0	5
C#Cc1ccc([C@@H]2C=C(C(=O)OCC=C)O[C@H](OCc3ccc(CO)cc3)C2)cc1	27	1	-1	0	-2	-2
CCCCCCC[C@@H](C/C=C/CCC(=O)N(C)C/C(=C/Cl)C/C(=C\C(=O)N1C[C@H](O)CC1=O)OC)OC	-17	0	0	-6	0	7
O=C(NCCCN1CCOCC1)c1ccc2c(c1)N(Cc1cccc(Cl)c1)C(=O)c1ccccc1S2=O (stereo unspecified)	-14	-1	-5	-1	-4	37*
COc1ccc(C2=CSC3=C(C(=O)c4cccc(S(=O)(=O)N(C)C)c4)CCN23)cc1	-22	.	-14	-1	3	96*
Cc1ccc(-c2nc(CN3CCN(C(=O)C4CCCO4)CC3)cs2)cc1 (stereo unspecified)	-18	-2	-23	0	-1	-5
O=C(NCCCN1CCOCC1)c1cc(-c2cccs2)on1	8	0	-1	-3	46*	-2
C/C(CC(=O)Nc1ccccc1C(F)(F)F)=N\NC(=O)c1cnccn1	-12	0	2	1	1	0
COc1ccc(NC(=O)Cn2ncc(Cl)c(Cl)c2=O)cc1S(=O)(=O)N1CCOCC1	11	0	59*	1	13	-1
CNc1ncnc2c1ncn2[C@H]1CN(Cc2cccs2)C[C@@H](CO)O1	.	.	14	.	3	.
CCCN(CC(=O)Nc1ccccc1OC)C(=O)CC1CCCC1	-3	2	5	1	0	0
O=C(CCCn1c(=S)[nH]c2cc3c(cc2c1=O)OCO3)N1CCN(c2ccccc2F)CC1	-6	-1	3	0	-1	-3
CCC(CC)C(=O)NCCc1ccc(S(N)(=O)=O)cc1	0	0	68*	-1	2	-2
NS(=O)(=O)c1ccc(NC(=O)CSc2nnc3n2CCCCC3)cc1	6	0	6	0	1	0
Cc1cc(C)c2c(CN3CCC(C)CC3)cc(=O)oc2c1	-16	-1	-7	0	-2	80*
O=C(Nc1ccccc1)/C(=C/c1cccnc1)NC(=O)c1ccccc1	-10	-3	3	1	1	0
O=C(C[n+]1cccc2ccccc21)c1ccc(Br)cc1	-14	0	93*	1	-2	.
